# Active and inactive are the calls of the source. The rule behind the calls is not given here.
# Experiments:
# [1] = Selectivity index, ratio of IC50 for African green monkey Vero cells to MIC=<90 for Mycobacterium tuberculosis; assay type: toxicity; conditions: read-out: Selectivity Index
# [2] = system: Mycobacteroides abscessus; experiment: Antibacterial activity against CF patient derived Mycobacterium abscessus subsp. massiliense isolate 122 smooth variant after 3 to 5 days by two fold serial dilution method; assay type: functional
# Summary of the method: (§1)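 Broth microdilution in cation-adjusted Mueller−Hinton broth per CLSI; inoculum 5 × 10^6 CFU/mL of exponential-phase bacteria; two-fold serial dilutions, solvent-only wells as control; 30 °C for 3−5 days; MIC read visually and confirmed by absorbance at 560 nm; triplicate on three independent occasions.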
# [3] = system: Mycobacteroides abscessus; experiment: Antibacterial activity against Addison's disease patient derived Mycobacterium abscessus subsp. massiliense isolate CIP108297 rough variant after 3 to 5 days by two fold serial dilution method; assay type: functional; summary of the method: as §1
# [4] = system: Mycobacteroides abscessus; experiment: Antibacterial activity against Addison's disease patient derived Mycobacterium abscessus subsp. massiliense isolate CIP108297 smooth variant after 3 to 5 days by two fold serial dilution method; assay type: functional; summary of the method: as §1
# [5] = Antibacterial activity against non CF patient derived Mycobacterium abscessus subsp. bolletii isolate 17 smooth variant after 3 to 5 days by two fold serial dilution method; assay type: functional; conditions: Mycobacteroides abscessus; summary of the method: as §1
# [6] = system: Mycobacteroides abscessus; experiment: Antibacterial activity against Mycobacterium abscessus CIP_PIPD1 harboring MAB_4508 g925c/A309P mutant after 3 to 5 days by two fold serial dilution method; assay type: functional; summary of the method: as §1
# [7] = system: Mycobacteroides abscessus; experiment: Antibacterial activity against non CF patient derived Mycobacterium abscessus subsp. abscessus isolate CIP104536 rough variant after 3 to 5 days by two fold serial dilution method; assay type: functional; summary of the method: as §1
# [8] = system: Mycobacteroides abscessus; experiment: Antibacterial activity against Mycobacterium abscessus CIP_OK4-10 harboring MAB_4508 g925c/A309P mutant after 3 to 5 days by two fold serial dilution method; assay type: functional; summary of the method: as §1
# [9] = system: Mycobacteroides abscessus; experiment: Antibacterial activity against CF patient derived Mycobacterium abscessus subsp. abscessus rough variant after 3 to 5 days by two fold serial dilution method; assay type: functional; summary of the method: as §1
# [10] = system: Mycobacterium tuberculosis; experiment: Antibacterial activity against Mycobacterium tuberculosis by AlamarBlue assay; assay type: functional
# [11] = system: Mycobacteroides abscessus; experiment: Antibacterial activity against Mycobacterium abscessus CIP104536 smooth variant assessed as reduction in viable colony forming unit at […] after 4 days by time-kill assay; assay type: functional
# [12] = Selectivity index, ratio of IC50 for African green monkey Vero cells to MIC for Mycobacterium abscessus CIP104536; assay type: toxicity; conditions: read-out: Selectivity Index
# [13] = system: Mycobacteroides abscessus; experiment: Antibacterial activity against Mycobacterium abscessus CIP104536 smooth variant harboring pMV261 MAB_4508_A309P mutant at 0.5 to 1 ug/ml after 3 days; assay type: functional
# Summary of the method: (§2)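 M. abscessus overexpressing wild-type or A309P MAB_4508 from pMV261 plated on 7H10 agar with 10% OADC containing drug; plates incubated at 30 °C for 3 days before growth inspection.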
# [14] = system: Mycobacteroides abscessus; experiment: Antibacterial activity against CF patient derived Mycobacterium abscessus subsp. massiliense isolate 185 smooth variant after 3 to 5 days by two fold serial dilution method; assay type: functional; summary of the method: as §1
# [15] = Antibacterial activity against Mycobacterium abscessus subsp. bolletii isolate CIP108541 smooth variant after 3 to 5 days by two fold serial dilution method; assay type: functional; conditions: Mycobacteroides abscessus; summary of the method: as §1
# [16] = system: Mycobacteroides abscessus; experiment: Antibacterial activity against CF patient derived Mycobacterium abscessus subsp. abscessus smooth variant after 3 to 5 days by two fold serial dilution method; assay type: functional; summary of the method: as §1
# [17] = system: Mycobacteroides abscessus; experiment: Antibacterial activity against Mycobacterium abscessus CIP104536 after 3 to 5 days by two fold serial dilution method; assay type: functional
# Summary of the method: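 Broth microdilution per CLSI in cation-adjusted Mueller–Hinton broth; exponential-phase inoculum 5 × 10^6 CFU/mL; two-fold serial dilutions from highest concentration, solvent wells as control; 30 °C for 3−5 days; MIC read visually and confirmed by absorbance at 560 nm; triplicate on three independent occasions.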
# [18] = system: Mycobacteroides abscessus; experiment: Antibacterial activity against CF patient derived Mycobacterium abscessus subsp. massiliense isolate 107 smooth variant after 3 to 5 days by two fold serial dilution method; assay type: functional; summary of the method: as §1
# [19] = system: Mycobacteroides abscessus; experiment: Antibacterial activity against CF patient derived Mycobacterium abscessus subsp. abscessus isolate 2648 rough variant after 3 to 5 days by two fold serial dilution method; assay type: functional; summary of the method: as §1
# [20] = system: Mycobacteroides abscessus; experiment: Antibacterial activity against CF patient derived Mycobacterium abscessus subsp. massiliense isolate 210 rough variant after 3 to 5 days by two fold serial dilution method; assay type: functional; summary of the method: as §1
# [21] = system: Mycobacteroides abscessus; experiment: Antibacterial activity against CF patient derived Mycobacterium abscessus subsp. massiliense isolate 212 smooth variant after 3 to 5 days by two fold serial dilution method; assay type: functional; summary of the method: as §1
# [22] = Antibacterial activity against CF patient derived Mycobacterium abscessus subsp. bolletii isolate 108 rough variant after 3 to 5 days by two fold serial dilution method; assay type: functional; conditions: Mycobacteroides abscessus; summary of the method: as §1
# [23] = system: Mycobacteroides abscessus; experiment: Antibacterial activity against non CF patient derived Mycobacterium abscessus subsp. abscessus isolate 3022 rough variant after 3 to 5 days by two fold serial dilution method; assay type: functional; summary of the method: as §1
# [24] = system: Mycobacteroides abscessus; experiment: Antibacterial activity against Mycobacterium abscessus CIP104536 smooth variant harboring pMV261 MAB_4508 wild type at 0.5 to 1 ug/ml after 3 days; assay type: functional; summary of the method: as §2
# [25] = system: Mycobacteroides abscessus; experiment: Antibacterial activity against CF patient derived Mycobacterium abscessus subsp. massiliense isolate 111 smooth variant after 3 to 5 days by two fold serial dilution method; assay type: functional; summary of the method: as §1
# [26] = Antibacterial activity against CF patient derived Mycobacterium abscessus subsp. bolletii isolate 97 smooth variant after 3 to 5 days by two fold serial dilution method; assay type: functional; conditions: Mycobacteroides abscessus; summary of the method: as §1
# [27] = Antibacterial activity against non CF patient derived Mycobacterium abscessus subsp. bolletii isolate 19 rough variant after 3 to 5 days by two fold serial dilution method; assay type: functional; conditions: Mycobacteroides abscessus; summary of the method: as §1
# [28] = system: Mycobacteroides abscessus; experiment: Antibacterial activity against CF patient derived Mycobacterium abscessus subsp. abscessus isolate 2069 smooth variant after 3 to 5 days by two fold serial dilution method; assay type: functional; summary of the method: as §1
# [29] = system: Mycobacteroides abscessus; experiment: Antibacterial activity against CF patient derived Mycobacterium abscessus subsp. abscessus isolate 1298 smooth variant after 3 to 5 days by two fold serial dilution method; assay type: functional; summary of the method: as §1
# [30] = system: Mycobacterium tuberculosis; experiment: Inhibition of C-terminal His-tagged Mycobacterium tuberculosis Ag85C expressed in Escherichia coli C41 (DE3) at 2.5 to 50 uM after 1 hr by resorufin butyrate-based fluorescence assay
# Summary of the method: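 Purified Ag85C mycolyltransferase activity measured with the fluorescent probe resorufin butyrate; compounds tested at 2.5 to 50 μM.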
# [31] = Antibacterial activity against CF patient derived Mycobacterium abscessus subsp. bolletii isolate 114 smooth variant after 3 to 5 days by two fold serial dilution method; assay type: functional; conditions: Mycobacteroides abscessus; summary of the method: as §1
# [32] = system: Mycobacteroides abscessus; experiment: Antibacterial activity against non CF patient derived Mycobacterium abscessus subsp. abscessus isolate 2587 smooth variant after 3 to 5 days by two fold serial dilution method; assay type: functional; summary of the method: as §1
# [33] = system: Mycobacteroides abscessus; experiment: Antibacterial activity against CF patient derived Mycobacterium abscessus subsp. massiliense isolate 120 smooth variant after 3 to 5 days by two fold serial dilution method; assay type: functional; summary of the method: as §1
# [34] = system: Mycobacteroides abscessus; experiment: Antibacterial activity against CF patient derived Mycobacterium abscessus subsp. abscessus isolate 2524 rough variant after 3 to 5 days by two fold serial dilution method; assay type: functional; summary of the method: as §1
# [35] = system: Mycobacteroides abscessus; experiment: Antibacterial activity against CF patient derived Mycobacterium abscessus subsp. massiliense isolate 100 smooth variant after 3 to 5 days by two fold serial dilution method; assay type: functional; summary of the method: as §1
# [36] = system: Mycobacteroides abscessus; experiment: Antibacterial activity against non CF patient derived Mycobacterium abscessus subsp. abscessus isolate CIP104536 smooth variant after 3 to 5 days by two fold serial dilution method; assay type: functional; summary of the method: as §1
# [37] = system: Mycobacteroides abscessus; experiment: Antibacterial activity against CF patient derived Mycobacterium abscessus subsp. massiliense isolate 140 smooth variant after 3 to 5 days by two fold serial dilution method; assay type: functional; summary of the method: as §1
# Vero = experiment: Cytotoxicity against African green monkey Vero cells; assay type: cell-based; conditions: Chlorocebus sabaeus
# [38] = Antibacterial activity against CF patient derived Mycobacterium abscessus subsp. bolletii isolate 112 rough variant after 3 to 5 days by two fold serial dilution method; assay type: functional; conditions: Mycobacteroides abscessus; summary of the method: as §1
# [39] = system: Mycobacteroides abscessus; experiment: Antibacterial activity against CF patient derived Mycobacterium abscessus subsp. abscessus isolate 3321 smooth variant after 3 to 5 days by two fold serial dilution method; assay type: functional; summary of the method: as §1
# [40] = system: Mycobacteroides abscessus; experiment: Inhibition of MmpL3 in Mycobacterium abscessus CIP104536 smooth variant assessed as reduction in trehalose dimycolate synthesis up to 6.2 ug/ml preincubated for 1 hr followed by [14C]acetic acid addition measured after 2 hrs by TLC based autoradiography analysis
# Summary of the method: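 Exponential cultures in 7H9 with OADC exposed to increasing drug concentrations for 1 h at 37 °C with agitation, then labelled with 1 μCi/mL [14C]acetate (56 mCi/mmol) for 2 h; apolar lipids (TMM, TDM) run on TLC in chloroform/methanol/water 40:8:1; MAME and arabinogalactan-bound mycolates in petroleum ether/acetone 95:5; autoradiography.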
# [41] = Antibacterial activity against CF patient derived Mycobacterium abscessus subsp. bolletii isolate 116 smooth variant after 3 to 5 days by two fold serial dilution method; assay type: functional; conditions: Mycobacteroides abscessus; summary of the method: as §1
compound,measurement,setting,value
O=C(NC1CCCCCC1)c1cc2ccc(Br)cc2[nH]1,selectivity ratio,[1],≥ 2050
same,MIC,[2],0.125 µg/mL
same,MIC,[3],0.125 µg/mL
same,MIC,[4],0.25 µg/mL
same,MIC,[5],0.125 µg/mL
same,MIC,[6],32 µg/mL
same,MIC,[7],0.0625 µg/mL
same,MIC,[8],32 µg/mL
same,MIC,[9],0.125 µg/mL
same,MIC=<90,[10],0.0313 µg/mL
same,Activity,[11],Active
same,selectivity ratio,[12],≥ 512
same,Activity,[13],inactive
same,MIC,[14],0.125 µg/mL
same,MIC,[15],0.125 µg/mL
same,MIC,[16],0.125 µg/mL
same,MIC,[17],0.125 µg/mL
same,MIC,[18],0.25 µg/mL
same,MIC,[19],0.125 µg/mL
same,MIC,[20],0.125 µg/mL
same,MIC,[21],0.125 µg/mL
same,MIC,[22],0.5 µg/mL
same,MIC,[23],0.125 µg/mL
same,Activity,[24],Active
same,MIC,[25],0.125 µg/mL
same,MIC,[26],0.25 µg/mL
same,MIC,[27],0.125 µg/mL
same,MIC,[28],0.125 µg/mL
same,MIC,[29],0.125 µg/mL
same,inhibition,[30],inactive
same,MIC,[31],0.125 µg/mL
same,MIC,[32],0.25 µg/mL
same,MIC,[33],0.125 µg/mL
same,MIC,[34],0.125 µg/mL
same,MIC,[35],0.125 µg/mL
same,MIC,[36],0.125 µg/mL
same,MIC,[37],0.125 µg/mL
same,IC50,Vero,≥ 64 µg/mL
same,MIC,[38],0.0625 µg/mL
same,MIC,[39],0.125 µg/mL
same,inhibition,[40],Dose-dependent effect
same,MIC,[41],1 µg/mL
Cc1ccccc1CN1CCC(O)(c2ccc(Cl)c(C(F)(F)F)c2)CC1,MIC,[6],8 µg/mL
same,MIC,[8],8 µg/mL
same,MIC,[36],0.125 µg/mL
